What was measured:
HeLa [1] = test: Antiproliferative activity against human HeLa cells after 12 hrs by MTT assay; assay type: functional, cell-based
[2] = molecular target: Receptor tyrosine-protein kinase erbB-2 (Homo sapiens, UniProt P04626); test: Inhibition of His-tagged human HER-2 cytoplasmic domain (676-1245 aa) (unknown origin) assessed as inhibition of autophosphorylation by TR-fluorometry
[3] = molecular target: Epidermal growth factor receptor (Homo sapiens, UniProt P00533); test: Inhibition of His-tagged EGFR cytoplasmic domain (645-1186 aa) (unknown origin) assessed as inhibition of autophosphorylation by TR-fluorometry
[4] = Antiproliferative activity against mouse B16F10 cells after 12 hrs by MTT assay; assay type: functional, cell-based; details: B16-F10, 12 h
MCF7 = test: Antiproliferative activity against human MCF7 cells after 12 hrs by MTT assay; assay type: functional, cell-based; details: MCF7, 12 h
HepG2 = test: Antiproliferative activity against human HepG2 cells after 12 hrs by MTT assay; assay type: functional, cell-based; details: HepG2, 12 h
[5] = Cytotoxicity against human HEK293T cells for 24 hrs by MTT assay; assay type: cell-based, HEK-293T
Procedure, shortened: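 293T human kidney epithelial cells exposed to multiple concentrations and viability read by MTT.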

HeLa [6] = test: Induction of apoptosis in human HeLa cells assessed as necrotic cells at 1.04 uM after 48 hrs by annexin-V-FITC/PI staining based flow cytometry (reference value: 3.82%); assay type: functional
Procedure, shortened: (§1)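 HeLa cells treated at 0.13, 0.26, 0.52 or 1.04 µM for 48 h, then collected and stained with annexin V-FITC/PI for flow cytometry. Early apoptotic cells are annexin V+/PI− (lower right quadrant) and late apoptotic cells are annexin V+/PI+ (upper right quadrant). Data are mean ± S.E.M. of three independent experiments.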

HeLa [7] = test: Induction of apoptosis in human HeLa cells assessed as necrotic cells at 0.52 uM after 48 hrs by annexin-V-FITC/PI staining based flow cytometry (reference value: 3.82%); assay type: functional; procedure, shortened: as §1
HeLa [8] = test: Induction of apoptosis in human HeLa cells assessed as necrotic cells at 0.26 uM after 48 hrs by annexin-V-FITC/PI staining based flow cytometry (reference value: 3.82%); assay type: functional; procedure, shortened: as §1
HeLa [9] = test: Induction of apoptosis in human HeLa cells assessed as necrotic cells at 0.13 uM after 48 hrs by annexin-V-FITC/PI staining based flow cytometry (reference value: 3.82%); assay type: functional; procedure, shortened: as §1
HeLa [10] = test: Induction of apoptosis in human HeLa cells assessed as late apoptotic cells at 1.04 uM after 48 hrs by annexin-V-FITC/PI staining based flow cytometry (reference value: 8.52%); assay type: functional; procedure, shortened: as §1
HeLa [11] = test: Induction of apoptosis in human HeLa cells assessed as late apoptotic cells at 0.52 uM after 48 hrs by annexin-V-FITC/PI staining based flow cytometry (reference value: 8.52%); assay type: functional; procedure, shortened: as §1
HeLa [12] = test: Induction of apoptosis in human HeLa cells assessed as late apoptotic cells at 0.26 uM after 48 hrs by annexin-V-FITC/PI staining based flow cytometry (reference value: 8.52%); assay type: functional; procedure, shortened: as §1
HeLa [13] = test: Induction of apoptosis in human HeLa cells assessed as late apoptotic cells at 0.13 uM after 48 hrs by annexin-V-FITC/PI staining based flow cytometry (reference value: 8.52%); assay type: functional; procedure, shortened: as §1
HeLa [14] = test: Induction of apoptosis in human HeLa cells assessed as early apoptotic cells at 1.04 uM after 48 hrs by annexin-V-FITC/PI staining based flow cytometry (reference value: 0.889%); assay type: functional; procedure, shortened: as §1
HeLa [15] = test: Induction of apoptosis in human HeLa cells assessed as early apoptotic cells at 0.52 uM after 48 hrs by annexin-V-FITC/PI staining based flow cytometry (reference value: 0.889%); assay type: functional; procedure, shortened: as §1
HeLa [16] = test: Induction of apoptosis in human HeLa cells assessed as early apoptotic cells at 0.26 uM after 48 hrs by annexin-V-FITC/PI staining based flow cytometry (reference value: 0.889%); assay type: functional; procedure, shortened: as §1
HeLa [17] = test: Induction of apoptosis in human HeLa cells assessed as early apoptotic cells at 0.13 uM after 48 hrs by annexin-V-FITC/PI staining based flow cytometry (reference value: 0.889%); assay type: functional; procedure, shortened: as §1
HeLa [18] = test: Induction of apoptosis in human HeLa cells assessed as viable cells at 1.04 uM after 48 hrs by annexin-V-FITC/PI staining based flow cytometry (reference value: 86.8%); assay type: functional; details: read-out: Activity; procedure, shortened: as §1
HeLa [19] = test: Induction of apoptosis in human HeLa cells assessed as viable cells at 0.52 uM after 48 hrs by annexin-V-FITC/PI staining based flow cytometry (reference value: 86.8%); assay type: functional; details: read-out: Activity; procedure, shortened: as §1
HeLa [20] = test: Induction of apoptosis in human HeLa cells assessed as viable cells at 0.26 uM after 48 hrs by annexin-V-FITC/PI staining based flow cytometry (reference value: 86.8%); assay type: functional; details: read-out: Activity; procedure, shortened: as §1
HeLa [21] = test: Induction of apoptosis in human HeLa cells assessed as viable cells at 0.13 uM after 48 hrs by annexin-V-FITC/PI staining based flow cytometry (reference value: 86.8%); assay type: functional; details: read-out: Activity; procedure, shortened: as §1
HeLa [22] = test: Induction of apoptosis in human HeLa cells after 48 hrs by annexin-V-FITC/PI staining based flow cytometry; assay type: functional, cell-based; procedure, shortened: as §1

Epidermal growth factor receptor, sequence (P00533 whole entry, the tested form may be a part): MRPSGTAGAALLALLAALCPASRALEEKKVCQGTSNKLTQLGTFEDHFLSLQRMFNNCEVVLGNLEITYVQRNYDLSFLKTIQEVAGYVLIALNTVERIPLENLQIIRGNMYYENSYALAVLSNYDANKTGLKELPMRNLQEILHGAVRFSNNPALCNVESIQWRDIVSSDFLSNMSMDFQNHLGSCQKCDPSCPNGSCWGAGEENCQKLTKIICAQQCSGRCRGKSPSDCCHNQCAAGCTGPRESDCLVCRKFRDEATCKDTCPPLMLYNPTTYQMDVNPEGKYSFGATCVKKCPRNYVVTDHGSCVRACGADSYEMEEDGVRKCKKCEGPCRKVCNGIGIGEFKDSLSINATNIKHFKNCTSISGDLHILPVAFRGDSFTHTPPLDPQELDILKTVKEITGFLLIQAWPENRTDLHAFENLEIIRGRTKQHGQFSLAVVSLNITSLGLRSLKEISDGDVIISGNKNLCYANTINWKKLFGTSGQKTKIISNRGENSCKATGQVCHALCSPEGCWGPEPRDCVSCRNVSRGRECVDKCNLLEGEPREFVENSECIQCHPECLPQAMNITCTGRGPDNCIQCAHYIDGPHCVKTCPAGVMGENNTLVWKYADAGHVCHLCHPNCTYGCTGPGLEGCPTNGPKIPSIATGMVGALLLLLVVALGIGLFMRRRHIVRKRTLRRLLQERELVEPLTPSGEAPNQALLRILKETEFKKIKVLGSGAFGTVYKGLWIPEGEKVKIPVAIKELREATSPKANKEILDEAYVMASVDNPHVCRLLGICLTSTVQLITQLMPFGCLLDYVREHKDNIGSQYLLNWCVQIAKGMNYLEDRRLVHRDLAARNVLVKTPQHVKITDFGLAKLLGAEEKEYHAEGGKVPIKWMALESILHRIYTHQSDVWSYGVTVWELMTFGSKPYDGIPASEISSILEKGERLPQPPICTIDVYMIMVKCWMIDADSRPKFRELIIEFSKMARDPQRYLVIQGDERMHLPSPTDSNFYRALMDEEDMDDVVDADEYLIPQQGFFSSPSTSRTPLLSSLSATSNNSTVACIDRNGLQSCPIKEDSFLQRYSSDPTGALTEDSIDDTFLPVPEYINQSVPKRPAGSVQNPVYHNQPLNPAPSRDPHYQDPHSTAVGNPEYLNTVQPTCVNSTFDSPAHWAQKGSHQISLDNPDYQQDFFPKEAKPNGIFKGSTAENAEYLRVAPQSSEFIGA
Receptor tyrosine-protein kinase erbB-2, sequence (P04626 whole entry, the tested form may be a part): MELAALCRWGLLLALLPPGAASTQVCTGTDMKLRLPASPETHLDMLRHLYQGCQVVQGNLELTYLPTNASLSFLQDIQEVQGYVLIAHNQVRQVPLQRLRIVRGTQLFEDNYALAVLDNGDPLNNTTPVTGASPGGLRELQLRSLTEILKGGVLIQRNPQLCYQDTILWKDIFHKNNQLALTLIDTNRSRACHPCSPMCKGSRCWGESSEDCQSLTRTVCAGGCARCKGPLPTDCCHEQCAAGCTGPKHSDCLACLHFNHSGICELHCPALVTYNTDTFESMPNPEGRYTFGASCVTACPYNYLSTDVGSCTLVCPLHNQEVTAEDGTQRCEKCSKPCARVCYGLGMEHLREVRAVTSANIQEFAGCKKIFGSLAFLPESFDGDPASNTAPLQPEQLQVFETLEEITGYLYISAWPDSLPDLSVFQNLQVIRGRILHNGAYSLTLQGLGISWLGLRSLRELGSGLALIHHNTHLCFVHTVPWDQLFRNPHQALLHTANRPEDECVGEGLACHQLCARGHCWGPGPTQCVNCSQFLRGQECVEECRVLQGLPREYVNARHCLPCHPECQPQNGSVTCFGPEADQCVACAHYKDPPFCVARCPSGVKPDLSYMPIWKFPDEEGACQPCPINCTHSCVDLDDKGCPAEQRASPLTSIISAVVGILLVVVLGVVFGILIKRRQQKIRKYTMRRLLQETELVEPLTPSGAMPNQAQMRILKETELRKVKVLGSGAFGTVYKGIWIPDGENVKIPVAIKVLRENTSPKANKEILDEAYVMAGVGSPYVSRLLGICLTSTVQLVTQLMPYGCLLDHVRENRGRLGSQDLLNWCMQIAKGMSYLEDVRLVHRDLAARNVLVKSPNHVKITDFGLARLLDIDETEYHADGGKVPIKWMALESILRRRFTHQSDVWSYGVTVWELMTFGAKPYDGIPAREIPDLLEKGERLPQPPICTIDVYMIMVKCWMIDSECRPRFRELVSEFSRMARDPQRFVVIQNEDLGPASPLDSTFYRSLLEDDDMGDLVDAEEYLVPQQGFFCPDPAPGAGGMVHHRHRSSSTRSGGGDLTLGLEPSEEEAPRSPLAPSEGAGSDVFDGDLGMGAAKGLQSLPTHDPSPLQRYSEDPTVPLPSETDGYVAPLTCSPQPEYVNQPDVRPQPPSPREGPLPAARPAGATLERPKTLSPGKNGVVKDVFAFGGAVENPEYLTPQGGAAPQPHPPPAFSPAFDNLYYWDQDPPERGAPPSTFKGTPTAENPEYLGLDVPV

| Structure (SMILES) | IC50 (HeLa [1]) [µM] | IC50 [2] [µM] | IC50 ([3]; read-out: IC50) [µM] | IC50 ([3]; read-out: pIC50 (converted)) [µM] | IC50 [4] [µM] | IC50 (MCF7) [µM] | IC50 (HepG2) [µM] | CC50 at 24 h [5] [µM] | also measured |
| --- | --- | --- | --- | --- | --- | --- | --- | --- | --- |
| CC(=O)N1N=C(c2ccccc2)CC1c1ccc(C(=O)OCCn2c([N+](=O)[O-])cnc2C)cc1 (stereo unspecified) | 48.8 | 14 | 9.58 | 9.59 | 62.7 | 58.2 | 42.2 | – | – |
| C#Cc1cccc(Nc2ncnc3cc(OCCOC)c(OCCOC)cc23)c1 [ERLOTINIB] | – | – | – | – | – | – | – | 105 | – |
| CC(=O)N1N=C(c2ccc(F)cc2)CC1c1ccc(C(=O)OC(C)Cn2c([N+](=O)[O-])cnc2C)cc1 (stereo unspecified) | 7.42 | 8.54 | 6.58 | 6.59 | 15.5 | 5.21 | 8.89 | – | – |
| CC(=O)N1N=C(c2ccccc2)CC1c1ccc(C(=O)OC(C)Cn2c([N+](=O)[O-])cnc2C)cc1 (stereo unspecified) | 45.2 | 17 | 12.2 | 12.2 | 68.2 | 49.9 | 43.8 | – | – |
| CC(=O)N1N=C(c2ccc(I)cc2)CC1c1ccc(C(=O)OC(C)Cn2c([N+](=O)[O-])cnc2C)cc1 (stereo unspecified) | 25.6 | 12.7 | 10.7 | 10.7 | 19.1 | 9.77 | 9.98 | – | – |
| CC(=O)N1N=C(c2ccc(I)cc2)CC1c1ccc(C(=O)OCCn2c([N+](=O)[O-])cnc2C)cc1 (stereo unspecified) | 7.53 | 2.75 | 1.26 | 1.26 | 11.8 | 4.85 | 6.28 | – | – |
| CC(=O)N1N=C(c2ccc(Br)cc2)CC1c1ccc(C(=O)OCCn2c([N+](=O)[O-])cnc2C)cc1 (stereo unspecified) | 2.82 | 3.45 | 4.13 | 4.13 | 13.1 | 5.56 | 3.82 | – | – |
| COc1ccc(C2=NN(C(C)=O)C(c3ccc(C(=O)OC(C)Cn4c([N+](=O)[O-])cnc4C)cc3)C2)cc1 (stereo unspecified) | 35.1 | 12 | 21.3 | 21.3 | 40.6 | 28 | 25.2 | – | – |
| CC(=O)N1N=C(c2ccc(F)cc2)CC1c1ccc(C(=O)OCCn2c([N+](=O)[O-])cnc2C)cc1 (stereo unspecified) | 2.45 | 4.07 | – | – | 4.19 | 1.67 | 1.89 | 118 | – |
| CC(=O)N1N=C(c2ccc(Cl)cc2)CC1c1ccc(C(=O)OC(C)Cn2c([N+](=O)[O-])cnc2C)cc1 (stereo unspecified) | 15.6 | 9.96 | 9.26 | 9.27 | 22.2 | 8.82 | 12.2 | – | – |
| CC(=O)N1N=C(c2ccc(Br)cc2)CC1c1ccc(C(=O)OC(C)Cn2c([N+](=O)[O-])cnc2C)cc1 (stereo unspecified) | 11.8 | 8.27 | 5.96 | 5.97 | 10.8 | 8.92 | 9.02 | – | – |
| CC(=O)N1N=C(c2ccc(C(F)(F)F)cc2)CC1c1ccc(C(=O)OCCn2c([N+](=O)[O-])cnc2C)cc1 (stereo unspecified) | 0.13 | 0.51 | 0.26 | – | 0.19 | 0.96 | 0.33 | 98.9 | Activity (HeLa [6]): 0.43%; Activity (HeLa [7]): 0.988%; Activity (HeLa [8]): 0.688%; Activity (HeLa [9]): 1.88%; Activity (HeLa [10]): 26.7%; Activity (HeLa [11]): 20.7%; Activity (HeLa [12]): 21.9%; Activity (HeLa [13]): 20.5%; Activity (HeLa [14]): 54.2%; Activity (HeLa [15]): 36.2%; Activity (HeLa [16]): 26.7%; Activity (HeLa [17]): 3.72%; viability at 1.04 µM (HeLa [18]): 18.6%; viability at 0.52 µM (HeLa [19]): 42.1%; viability at 0.26 µM (HeLa [20]): 50.7%; viability at 0.13 µM (HeLa [21]): 73.9%; Activity (HeLa [22]): Dose-dependent effect |
| CCOc1ccc(C2=NN(C(C)=O)C(c3ccc(C(=O)OCCn4c([N+](=O)[O-])cnc4C)cc3)C2)cc1 (stereo unspecified) | 31.4 | 14.9 | 15.2 | 15.2 | 38.9 | 20.6 | 19.3 | – | – |
| CC(=O)N1N=C(c2ccc([N+](=O)[O-])cc2)CC1c1ccc(C(=O)OCCn2c([N+](=O)[O-])cnc2C)cc1 (stereo unspecified) | 0.15 | 2.06 | 0.6 | 0.601 | 0.38 | 1.13 | 1.75 | 78.8 | – |
| CC(=O)N1N=C(c2ccc(C)cc2)CC1c1ccc(C(=O)OCCn2c([N+](=O)[O-])cnc2C)cc1 (stereo unspecified) | 76.8 | 13.2 | 10.9 | 10.9 | > 100 | 70.7 | 50.2 | – | – |
| CC(=O)N1N=C(c2ccc(C(F)(F)F)cc2)CC1c1ccc(C(=O)OC(C)Cn2c([N+](=O)[O-])cnc2C)cc1 (stereo unspecified) | 0.42 | 5.62 | 6.67 | 6.68 | 5.87 | 2.18 | 2.21 | 92.6 | – |
| COc1ccc(C2=NN(C(C)=O)C(c3ccc(C(=O)OCCn4c([N+](=O)[O-])cnc4C)cc3)C2)cc1 (stereo unspecified) | 27.9 | 17.3 | 8.54 | 8.55 | 36.2 | 30.2 | 15.8 | – | – |
| CC(=O)N1N=C(c2ccc([N+](=O)[O-])cc2)CC1c1ccc(C(=O)OC(C)Cn2c([N+](=O)[O-])cnc2C)cc1 (stereo unspecified) | 3.78 | 3.53 | 1.45 | 1.45 | 12.2 | 3.33 | 3.62 | 168 | – |
| CC(=O)N1N=C(c2ccc(C)cc2)CC1c1ccc(C(=O)OC(C)Cn2c([N+](=O)[O-])cnc2C)cc1 (stereo unspecified) | 72.1 | 18.9 | 25.6 | 25.6 | > 100 | 92.1 | 58.1 | – | – |
| CS(=O)(=O)CCNCc1ccc(-c2ccc3ncnc(Nc4ccc(OCc5cccc(F)c5)c(Cl)c4)c3c2)o1 [LAPATINIB] | 0.12 | – | – | – | 0.21 | 0.47 | 0.27 | 123 | – |
| CC(=O)N1N=C(c2ccc(Cl)cc2)CC1c1ccc(C(=O)OCCn2c([N+](=O)[O-])cnc2C)cc1 (stereo unspecified) | 4.13 | 4.1 | 7.37 | 7.38 | 4.82 | 2.27 | 3.31 | 138 | – |
| CCOc1ccc(C2=NN(C(C)=O)C(c3ccc(C(=O)OC(C)Cn4c([N+](=O)[O-])cnc4C)cc3)C2)cc1 (stereo unspecified) | 47.6 | 18.1 | 26.9 | 27 | 46.6 | 40.6 | 38.8 | – | – |
